This is an account of results in ChEMBL document CHEMBL1157105, “Semisynthesis of natural flavones inhibiting tubulin polymerization, from hesperidin” (J Nat Prod, 2010).

The subject of assay [1] is KB. Put plainly: Cytotoxicity against human KB cells after 72 hrs by MTS assay. It is filed as functional, cell-based. The procedure, abridged:
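KB cells grown in D-MEM with 10% fetal calf serum under 5% CO2. Seeded at 600 cells/well and dosed 24 h later with DMSO solutions from 0.5 nM to 10 µM (1% DMSO final; vehicle controls). After 72 h, MTS added for 3 h at 37 °C and A490 read, in triplicate. % inhibition = (1 − OD treated/OD control) × 100; IC50 derived.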
(Formazan colour is commonly taken as a measure of viable cells.)

For assay [2], the species on record is Ovis aries. Put plainly: Ratio of compound IC50 to DPPT IC50 for sheep brain tubulin polymerization. A digest of the protocol: (§1)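 Sheep brain microtubule protein purified by two 37 °C/0 °C assembly–disassembly cycles in 100 mM MES pH 6.6, 1 mM EGTA, 0.5 mM MgCl2. Compound in DMSO (1 µL) added to 150 µL microtubule solution, then incubated 37 °C 10 min and 0 °C 5 min. Polymerization rate read by turbidity at 350 nm. Reported as % inhibition at ~2.5 × 10^-3 M or IC50; deoxypodophyllotoxin reference, ratio IC50 compound/IC50 DPPT.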

For assay [3], the system named is HL-60. Description: Induction of apoptosis in human HL60 cells assessed as increase in caspase 3/7 activation at 500 nM after 48 hrs by fluorescence assay relative to control. It is filed as functional. A digest of the protocol: (§2)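 HL60 cells grown in complete RPMI, seeded at 20 000 cells/well and treated with DMSO-dissolved compound. Vehicle controls; 1 µM doxorubicine positive control. Fluorescence (ex 360/em 465 nm) followed over 3 h. Reported as fold caspase 3/7 activation over control.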

The nature of assay [4]: Inhibition of sheep brain tubulin polymerization after 15 mins by turbidimetry. Also on record: species or system Ovis aries. A digest of the protocol:
as §1

Assay [5] concerns HL-60. Put plainly: Induction of apoptosis in human HL60 cells assessed as increase in caspase 3/7 activation at 50 nM after 48 hrs by fluorescence assay relative to control. It counts as functional. A digest of the protocol: as §2
The species entered for assay [6] is Ovis aries. Description: Inhibition of sheep brain tubulin polymerization at 2.5 mM after 15 mins by turbidimetry. The procedure, abridged:
as §1

For assay [7], the system named is KB. Description: Cytotoxicity against human KB cells at 1 uM after 72 hrs by MTS assay.

SMILES strings stand for the structures.

Consider `COc1ccc(-c2oc3cc(OC)c(OC)c(O)c3c(=O)c2OC)cc1O` [CASTICIN], for which the figures for the 50% inhibitory concentration (IC50) (with KB [1]; in assay [4]) were 97 nM and 19000 nM, respectively. For the same compound, the Ratio IC50 in the assay filed under Ovis aries [2] was found to be 6.8. The “fold change (FC)” value with HL-60 [3] came to 5.3.

On to `COc1ccc(-c2oc3c(OC)c(OC)c(OC)c(O)c3c(=O)c2OC)cc1O`, for which the half-inhibitory concentration (IC50) – broadly, the concentration that gives 50% inhibition – amounted to 8 nM with KB [1] and 1300 nM in assay [4]. For the same compound, the Ratio IC50 in the assay listed under Ovis aries [2] was determined as 0.46. Moreover, the “fold change (FC)” value in the assay with HL-60 [5] was 6.9.

In the case of `COc1ccc(-c2oc3c(N(C)C)c(OC)c(OC)c(O)c3c(=O)c2OC)cc1O`, the inhibition (commonly the share of the control response that was lost under treatment) in the assay listed under Ovis aries [6] came to 0%. For the same compound, in the assay with KB [7], the Activity amounted to 40%.

Take `COc1ccc(-c2oc3c(OC)c(OC)cc(O)c3c(=O)c2OC)cc1O`: the inhibition in the assay listed under Ovis aries [6] was 0%. Besides, the Activity in the assay on KB [7] was determined as 9%.

`COc1cc(O)c2c(=O)c(OC)c(-c3ccc(OC)c(O)c3)oc2c1` [AYANIN]: the inhibition in the assay filed under Ovis aries [6] worked out at 0%. In the assay on KB [7], this compound showed an Activity of 3%.

For `COc1ccc(-c2oc3c(Br)c(OC)c(Br)c(O)c3c(=O)c2OC)cc1O`, in the assay listed under Ovis aries [6], the inhibition was 36%. In the assay on KB [1], it took 404 nM to reach half-maximal inhibition (IC50). Moreover, the “fold change (FC)” value in the assay on HL-60 [5] worked out at 3.2.

Turning to `COc1ccc(-c2oc3c(OC)c(O)c(OC)c(O)c3c(=O)c2OC)cc1O`, the Ratio IC50 in the assay filed under Ovis aries [2] came to 5. In the assay on KB [7], this compound showed an Activity of 10%. The compound also had an IC50 in assay [4] of 14000 nM.
